Measurements: ChEMBL document CHEMBL1151470, “Pharmacokinetic interaction between fosamprenavir-ritonavir and rifabutin in healthy subjects” (Antimicrob Agents Chemother, 2008)

Tests used:
Homo sapiens [1] = test: Toxicity in human assessed as nervous system disorder at 150 mg, […] with 700 mg fosamprenavir and 100 mg ritonavir po BID; format: organism-based; details: in vivo
Homo sapiens [2] = test: Toxicity in human assessed as decrease in neutrophile count at 150 mg, […] with 700 mg fosamprenavir and 100 mg ritonavir po BID; format: organism-based; parameters: scale not given: the % may be the effect or the level left; details: in vivo
[3] = AUC (0 to 48 hrs) in human at 300 mg, po QD; format: ADME, organism-based; parameters: time < 48 hr, dose 300 mg, route oral; details: plasma
Summary of the method: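 Volunteers took RFB 300 mg QD alone to steady state. Serial EDTA plasma was sampled on the last treatment day at predose and 0.5–24 h, then stored at –20°C. AUC0-24 came from noncompartmental analysis (linear up/log-linear down trapezoidal) using actual times, and was doubled to estimate AUC0-48.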

Homo sapiens [4] = test: Toxicity in human assessed as pain at 300 mg, po QD; format: organism-based; details: in vivo
[5] = AUC (0 to 48 hrs) in human at 150 mg, […] coadministered with 700 mg fosamprenavir and 100 mg ritonavir po BID; format: ADME, organism-based; parameters: time < 48 hr, dose 150 mg, route oral; details: plasma
Summary of the method: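 Healthy volunteers received RFB 150 mg every other day with FPV-RTV 700/100 mg BID to steady state. Serial EDTA plasma was sampled on the last treatment day at predose and 0.5–24, 36 and 48 h, then stored at –20°C. AUC0-48 came from noncompartmental analysis (linear up/log-linear down trapezoidal) using actual elapsed sampling times.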

Homo sapiens [6] = test: Toxicity in human assessed as rash generalized at 300 mg, po QD; format: organism-based; details: in vivo
Homo sapiens [7] = test: Toxicity in human assessed as blood and lymphatic system disorder at 300 mg, po QD; format: organism-based; details: in vivo
Homo sapiens [8] = test: Toxicity in human assessed as neutropenia at 300 mg, po QD; format: organism-based; details: in vivo
Homo sapiens [9] = test: Toxicity in human assessed as nausea at 150 mg, po QOD coadministered with 700 mg fosamprenavir and 100 mg ritonavir po BID; details: in vivo
Homo sapiens [10] = test: Toxicity in human assessed as musculoskeletal and connective tissue disorder at 150 mg, […] with 700 mg fosamprenavir and 100 mg ritonavir po BID; format: organism-based; details: in vivo
Homo sapiens [11] = test: Toxicity in human assessed as gastrointestinal disorder at 300 mg, po QD; format: organism-based; details: in vivo
Homo sapiens [12] = test: Toxicity in human assessed as chills at 150 mg, […] with 700 mg fosamprenavir and 100 mg ritonavir po BID; format: organism-based; details: in vivo
Homo sapiens [13] = test: Toxicity in human assessed as psychiatric disorder at 150 mg, […] with 700 mg fosamprenavir and 100 mg ritonavir po BID; format: organism-based; details: in vivo
Homo sapiens [14] = test: Toxicity in human assessed as skin and subcutaneous tissue disorder at 300 mg, po QD; format: organism-based; details: in vivo
Homo sapiens [15] = test: Toxicity in human assessed as myalgia at 300 mg, po QD; format: organism-based; details: in vivo
Homo sapiens [16] = test: Toxicity in human assessed as pollakiurea at 300 mg, po QD; format: organism-based; details: in vivo
Homo sapiens [17] = test: Toxicity in human assessed as chromaturia at 150 mg, po QOD coadministered with 700 mg fosamprenavir and 100 mg ritonavir po BID; details: in vivo
Homo sapiens [18] = test: Toxicity in human assessed as chromaturia at 300 mg, po QD; format: organism-based; details: in vivo
[19] = Cmax in human at 300 mg, po QD; details: in vivo
Homo sapiens [20] = test: Toxicity in human assessed as psychiatric disorder at 300 mg, po QD; format: organism-based; details: in vivo
Homo sapiens [21] = test: Toxicity in human assessed as renal and urinary disorder at 150 mg, […] with 700 mg fosamprenavir and 100 mg ritonavir po BID; format: organism-based, Urine; details: in vivo
Homo sapiens [22] = test: Toxicity in human assessed as thrombocytopenia at 300 mg, po QD; format: organism-based; details: in vivo
Homo sapiens [23] = test: Toxicity in human assessed as neutropenia at 150 mg, […] with 700 mg fosamprenavir and 100 mg ritonavir po BID; format: organism-based; details: in vivo
Homo sapiens [24] = test: Toxicity in human assessed as general disorder at 300 mg, po QD; format: organism-based; details: in vivo
Homo sapiens [25] = test: Toxicity in human assessed as nausea at 300 mg, po QD; format: organism-based; details: in vivo
Homo sapiens [26] = test: Toxicity in human assessed as musculoskeletal and connective tissue disorder at 300 mg, po QD; format: organism-based; details: in vivo
Homo sapiens [27] = test: Toxicity in human assessed as pollakiurea at 150 mg, po QOD coadministered with 700 mg fosamprenavir and 100 mg ritonavir po BID; details: in vivo

Structure (SMILES): CO[C@H]1/C=C/O[C@@]2(C)Oc3c(C)c(O)c4c(c3C2=O)C2=NC3(CCN(CC(C)C)CC3)NC2=C(NC(=O)/C(C)=C\C=C\[C@H](C)[C@H](O)[C@@H](C)[C@@H](O)[C@@H](C)[C@H](OC(C)=O)[C@@H]1C)C4=O [RIFABUTIN]
- Activity (Homo sapiens [1]): 55%
- Activity (Homo sapiens [2]): 3%
- AUC at 48 h [3]: 6110 ng·h/mL
- Activity (Homo sapiens [4]): 2%
- AUC at 48 h [5]: 5810 ng·h/mL
- Activity (Homo sapiens [6]): 0%
- Activity (Homo sapiens [7]): 3%
- Activity (Homo sapiens [8]): 2%
- Activity (Homo sapiens [9]): 9%
- Activity (Homo sapiens [10]): 5%
- Activity (Homo sapiens [11]): 2%
- Activity (Homo sapiens [12]): 3%
- Activity (Homo sapiens [13]): 2%
- Activity (Homo sapiens [14]): 0%
- Activity (Homo sapiens [15]): 0%
- Activity (Homo sapiens [16]): 6%
- Activity (Homo sapiens [17]): 4%
- Activity (Homo sapiens [18]): 0%
- Cmax [19]: 313 ng/mL
- Activity (Homo sapiens [20]): 5%
- Activity (Homo sapiens [21]): 50%
- Activity (Homo sapiens [22]): 0%
- Activity (Homo sapiens [23]): 1%
- Activity (Homo sapiens [24]): 3%
- Activity (Homo sapiens [25]): 6%
- Activity (Homo sapiens [26]): 2%
- Activity (Homo sapiens [27]): 12%
